Results published in ChEMBL document CHEMBL4387720, “Lead generation of 1,2-dithiolanes as exon 19 and exon 21 mutant EGFR tyrosine kinase inhibitors” (Bioorg Med Chem Lett, 2019).

Assays:
NCI-H460 = test: cells; format: functional; conditions: Homo sapiens, NCI-H460, 48 h
A549 = test: Cytotoxicity against human A549 cells assessed as reduction in measured protein incubated for 48 hrs by SRB assay; format: functional; conditions: A549, 48 h, read-out: LC50 (the source's name)
How it was run: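 Tested in the NCI-60 panel with a five-dose response curve, each value the mean of 2 experiments.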

NCI-H322M = test: Therapeutic index, ratio of LC50 for human NCI-H322M cells to GI50 for human NCI-H322M cells; format: functional
How it was run: (§1)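 NCI-60 panel screen using five-dose response curves, each value an average of 2 experiments. […] The therapeutic index is calculated as LC50/GI50 for the same cell line.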

CCRF-CEM = test: Therapeutic index, ratio of LC50 for human CCRF-CEM cells to GI50 for human CCRF-CEM cells; format: functional
How it was run: as §1

MOLT-4 = test: Therapeutic index, ratio of LC50 for human MOLT4 cells to GI50 for human MOLT4 cells; format: functional
How it was run: as §1

[1] = target: Epidermal growth factor receptor (Homo sapiens, UniProt P00533, L747-S752DEL/P753S); test: Binding affinity to human partial length EGFR L747-S752del/P753S mutant expressed in bacterial expression system by KinomeScan assay
How it was run: (§2)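 Competition binding against an immobilized active-site-directed ligand. Bound kinase is quantified by qPCR of its DNA tag. Kd values come from duplicate 11-point dose-response curves.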

[2] = target: Epidermal growth factor receptor (Homo sapiens, UniProt P00533, L861Q); test: Binding affinity to human partial length EGFR L861Q mutant (R669 to V1011 residues) expressed in bacterial expression system by KinomeScan assay
How it was run: as §2

[3] = target: Tyrosine-protein kinase Tec (Homo sapiens) (UniProt P42680); test: Inhibition of probe binding to TEC (unknown origin) using rabbit reticulate lysate system at 250 nM after 1 hr by luminescence assay relative to control
[4] = target: Epidermal growth factor receptor (Homo sapiens, UniProt P00533, L858R); test: Binding affinity to human partial length EGFR L858R mutant (R669 to V1011 residues) expressed in bacterial expression system under full equilibrating condition by scanKINETIC assay
How it was run: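 Binding kinetics are read from Kd values measured under four dose-response arms. Arm A is full equilibration. Arm B is equilibrate, then 3-fold dilution, then equilibrate. Arm C is partial equilibration. Arm D is predilution followed by full equilibration. Comparing the arms assesses reversibility of binding.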

Cytochrome P450 2D6 = Cytochrome P450 2D6 (Homo sapiens, UniProt P10635); test: Inhibition of CYP2D6 (unknown origin); format: ADME
[5] = Half life in rat S9 fraction; format: ADME, subcellular
[6] = Half life in rat hepatocytes; format: ADME, cell-based, Hepatocyte

Chain of Cytochrome P450 2D6 (P10635 whole entry): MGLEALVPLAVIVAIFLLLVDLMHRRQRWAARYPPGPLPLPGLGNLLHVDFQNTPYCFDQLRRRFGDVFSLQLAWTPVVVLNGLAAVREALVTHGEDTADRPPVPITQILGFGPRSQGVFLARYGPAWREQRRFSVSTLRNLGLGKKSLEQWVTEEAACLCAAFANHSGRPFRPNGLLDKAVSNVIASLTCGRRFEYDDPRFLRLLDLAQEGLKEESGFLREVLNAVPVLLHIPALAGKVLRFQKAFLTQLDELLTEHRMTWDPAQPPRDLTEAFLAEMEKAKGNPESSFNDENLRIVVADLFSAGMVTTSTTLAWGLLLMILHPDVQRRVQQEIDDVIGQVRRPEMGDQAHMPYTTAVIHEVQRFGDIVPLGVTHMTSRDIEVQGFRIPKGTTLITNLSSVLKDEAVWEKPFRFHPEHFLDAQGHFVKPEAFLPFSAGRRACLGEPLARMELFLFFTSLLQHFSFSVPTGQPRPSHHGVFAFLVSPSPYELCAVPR
Chain of Epidermal growth factor receptor (Homo sapiens, UniProt P00533, L747-S752DEL/P753S) (P00533 whole entry L747-S752del/P753S, looked up): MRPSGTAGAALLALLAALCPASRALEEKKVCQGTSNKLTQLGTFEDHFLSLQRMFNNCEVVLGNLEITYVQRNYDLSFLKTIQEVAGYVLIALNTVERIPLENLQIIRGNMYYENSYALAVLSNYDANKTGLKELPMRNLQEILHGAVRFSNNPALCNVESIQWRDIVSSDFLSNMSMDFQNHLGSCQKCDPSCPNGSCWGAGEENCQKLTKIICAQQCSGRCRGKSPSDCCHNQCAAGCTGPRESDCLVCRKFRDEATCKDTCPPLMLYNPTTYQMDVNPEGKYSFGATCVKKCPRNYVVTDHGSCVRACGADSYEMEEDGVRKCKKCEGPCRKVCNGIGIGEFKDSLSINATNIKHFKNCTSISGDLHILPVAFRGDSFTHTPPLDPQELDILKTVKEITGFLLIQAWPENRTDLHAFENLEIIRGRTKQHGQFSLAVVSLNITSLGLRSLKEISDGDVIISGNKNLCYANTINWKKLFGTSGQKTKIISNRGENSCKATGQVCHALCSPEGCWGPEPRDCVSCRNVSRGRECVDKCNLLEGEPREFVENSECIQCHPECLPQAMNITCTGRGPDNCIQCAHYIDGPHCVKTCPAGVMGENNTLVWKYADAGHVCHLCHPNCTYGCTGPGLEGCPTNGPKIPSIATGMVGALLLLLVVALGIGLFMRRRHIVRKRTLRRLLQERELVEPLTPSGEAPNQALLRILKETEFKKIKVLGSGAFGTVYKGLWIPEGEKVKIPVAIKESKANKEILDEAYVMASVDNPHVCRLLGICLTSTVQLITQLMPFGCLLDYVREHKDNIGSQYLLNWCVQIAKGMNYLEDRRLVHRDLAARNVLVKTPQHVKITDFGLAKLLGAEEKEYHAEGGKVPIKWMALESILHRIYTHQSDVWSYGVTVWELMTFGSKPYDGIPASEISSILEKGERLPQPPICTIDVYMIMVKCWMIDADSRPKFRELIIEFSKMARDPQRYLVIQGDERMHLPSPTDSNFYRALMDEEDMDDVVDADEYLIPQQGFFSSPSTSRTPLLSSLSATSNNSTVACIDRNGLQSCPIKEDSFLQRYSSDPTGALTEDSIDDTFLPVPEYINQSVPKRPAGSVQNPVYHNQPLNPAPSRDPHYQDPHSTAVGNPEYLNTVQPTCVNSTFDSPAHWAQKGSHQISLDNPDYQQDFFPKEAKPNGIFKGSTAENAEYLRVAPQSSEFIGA
Chain of Tyrosine-protein kinase Tec (Homo sapiens) (P42680 whole entry, the tested form may be a part): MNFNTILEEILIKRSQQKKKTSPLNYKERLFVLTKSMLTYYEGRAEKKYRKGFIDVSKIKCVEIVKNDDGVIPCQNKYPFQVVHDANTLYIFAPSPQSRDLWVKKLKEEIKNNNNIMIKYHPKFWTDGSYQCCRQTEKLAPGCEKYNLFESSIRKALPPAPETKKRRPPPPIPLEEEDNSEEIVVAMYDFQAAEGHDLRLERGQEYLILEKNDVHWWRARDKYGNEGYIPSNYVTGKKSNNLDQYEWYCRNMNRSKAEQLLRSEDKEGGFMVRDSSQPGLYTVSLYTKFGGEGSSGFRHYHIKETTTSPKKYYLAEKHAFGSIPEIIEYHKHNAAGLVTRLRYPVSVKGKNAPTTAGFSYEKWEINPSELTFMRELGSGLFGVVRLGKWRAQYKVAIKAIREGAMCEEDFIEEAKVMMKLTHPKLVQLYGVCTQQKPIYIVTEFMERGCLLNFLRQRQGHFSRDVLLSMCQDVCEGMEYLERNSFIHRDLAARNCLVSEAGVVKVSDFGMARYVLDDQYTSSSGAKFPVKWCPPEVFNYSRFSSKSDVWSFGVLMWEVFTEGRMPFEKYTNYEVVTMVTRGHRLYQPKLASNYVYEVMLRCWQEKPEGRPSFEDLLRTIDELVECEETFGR
Chain of Epidermal growth factor receptor (Homo sapiens, UniProt P00533, L861Q) (P00533 25-1210 L861Q limits assumed): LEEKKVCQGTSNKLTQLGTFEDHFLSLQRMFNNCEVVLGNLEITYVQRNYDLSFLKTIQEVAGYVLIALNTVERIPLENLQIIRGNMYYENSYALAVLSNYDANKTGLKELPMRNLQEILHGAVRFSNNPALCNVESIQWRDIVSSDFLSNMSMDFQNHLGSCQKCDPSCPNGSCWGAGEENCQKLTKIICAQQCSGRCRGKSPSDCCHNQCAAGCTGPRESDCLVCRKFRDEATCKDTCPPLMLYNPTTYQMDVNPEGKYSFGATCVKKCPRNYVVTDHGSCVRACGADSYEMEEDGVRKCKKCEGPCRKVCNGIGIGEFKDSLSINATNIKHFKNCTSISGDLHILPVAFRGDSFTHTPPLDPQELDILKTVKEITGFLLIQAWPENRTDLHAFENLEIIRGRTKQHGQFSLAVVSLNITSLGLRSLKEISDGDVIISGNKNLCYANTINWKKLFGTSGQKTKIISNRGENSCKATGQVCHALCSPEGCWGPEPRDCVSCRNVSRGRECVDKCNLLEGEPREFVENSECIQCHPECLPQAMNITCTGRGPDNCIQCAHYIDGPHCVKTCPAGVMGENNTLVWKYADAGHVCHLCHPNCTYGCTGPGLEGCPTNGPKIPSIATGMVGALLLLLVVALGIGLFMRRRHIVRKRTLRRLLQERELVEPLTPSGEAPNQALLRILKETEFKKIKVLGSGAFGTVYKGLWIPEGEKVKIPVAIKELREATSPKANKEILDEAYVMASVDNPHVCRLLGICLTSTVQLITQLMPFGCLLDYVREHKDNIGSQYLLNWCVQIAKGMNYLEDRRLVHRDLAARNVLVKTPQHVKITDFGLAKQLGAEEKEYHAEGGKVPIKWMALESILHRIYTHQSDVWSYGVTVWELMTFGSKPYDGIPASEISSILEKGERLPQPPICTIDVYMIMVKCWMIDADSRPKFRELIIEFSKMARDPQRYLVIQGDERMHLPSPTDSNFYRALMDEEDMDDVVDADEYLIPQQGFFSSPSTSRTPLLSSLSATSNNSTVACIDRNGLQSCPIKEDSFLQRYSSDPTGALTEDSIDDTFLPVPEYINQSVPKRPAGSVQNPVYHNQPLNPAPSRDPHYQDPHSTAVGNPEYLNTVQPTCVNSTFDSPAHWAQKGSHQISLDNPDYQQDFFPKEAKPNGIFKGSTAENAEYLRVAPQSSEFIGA
Chain of Epidermal growth factor receptor (Homo sapiens, UniProt P00533, L858R) (P00533 25-1210 L858R limits assumed): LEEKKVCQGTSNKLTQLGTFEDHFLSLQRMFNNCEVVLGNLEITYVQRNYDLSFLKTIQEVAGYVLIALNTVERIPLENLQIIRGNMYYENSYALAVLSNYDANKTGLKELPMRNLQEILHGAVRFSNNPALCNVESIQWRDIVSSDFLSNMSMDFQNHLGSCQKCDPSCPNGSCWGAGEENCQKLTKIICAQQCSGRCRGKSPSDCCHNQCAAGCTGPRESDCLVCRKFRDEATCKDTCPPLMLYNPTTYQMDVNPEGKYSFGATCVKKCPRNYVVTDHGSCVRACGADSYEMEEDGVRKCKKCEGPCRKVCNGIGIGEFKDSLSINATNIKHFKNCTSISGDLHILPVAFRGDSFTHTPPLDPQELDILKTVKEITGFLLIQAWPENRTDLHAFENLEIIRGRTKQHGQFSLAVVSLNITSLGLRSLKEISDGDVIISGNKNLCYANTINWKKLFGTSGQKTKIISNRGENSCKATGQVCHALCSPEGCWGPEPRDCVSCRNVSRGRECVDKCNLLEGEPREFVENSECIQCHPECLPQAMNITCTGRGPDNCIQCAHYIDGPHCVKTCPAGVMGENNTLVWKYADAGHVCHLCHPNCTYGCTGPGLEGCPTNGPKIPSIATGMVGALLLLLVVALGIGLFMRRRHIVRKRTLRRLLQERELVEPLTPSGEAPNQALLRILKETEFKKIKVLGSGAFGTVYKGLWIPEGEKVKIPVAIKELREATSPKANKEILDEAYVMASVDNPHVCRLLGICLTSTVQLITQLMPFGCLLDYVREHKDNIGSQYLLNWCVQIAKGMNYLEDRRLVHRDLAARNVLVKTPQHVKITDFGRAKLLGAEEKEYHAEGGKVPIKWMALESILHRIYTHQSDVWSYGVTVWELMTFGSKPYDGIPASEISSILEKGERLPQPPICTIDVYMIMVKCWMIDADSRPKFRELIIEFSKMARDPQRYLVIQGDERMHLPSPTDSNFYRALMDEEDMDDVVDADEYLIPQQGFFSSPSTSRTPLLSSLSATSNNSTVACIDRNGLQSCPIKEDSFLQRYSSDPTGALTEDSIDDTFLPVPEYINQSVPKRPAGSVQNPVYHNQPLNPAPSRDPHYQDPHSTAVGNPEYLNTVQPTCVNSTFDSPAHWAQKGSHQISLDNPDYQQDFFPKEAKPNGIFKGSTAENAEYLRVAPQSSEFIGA

## CCOc1cc2ncc(C#N)c(Nc3ccc(OCc4cccc(F)c4)c(Cl)c3)c2cc1NC(=O)CC1CCSS1 (configuration not stated)
NCI-H460
  GI50: 470 nM
A549
  CC50: 3400 nM
NCI-H322M
  TI: >41.5
CCRF-CEM
  TI: >166
MOLT-4
  TI: >156
[1]
  Kd: 12 nM
[2]
  Kd: 4.8 nM
[3]
  inhibition: 20%
[4]
  Kd: 9.6 nM
Cytochrome P450 2D6
  IC50: > 50000 nM
[5]
  half-life: > 60 min
[6]
  half-life: 53.6 min
